Data published in ChEMBL document CHEMBL3045750, “New class of algicidal compounds and fungicidal activities derived from a chromene amide of Amyris texana” (2010).
Activity calls are given as the source filed them. The rule behind the calls is not given here.

Assays:
Botrytis cinerea [1] = assay: Fungicidal activity against Botryotinia fuckeliana assessed as growth inhibition at 100 uM after 72 hr by microbioassay; type: functional; settings: read-out: GI
Summary of the method: (§1)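 Botrytis cinerea tested in a 96-well dose-response microbioassay alongside other fungal strains, after compounds were first screened by TLC bioautography against C. fragariae. Three concentrations were used (1.0, 10.0, 100.0 μM), with captan as positive standard. Growth inhibition was read 72 h after treatment.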

Colletotrichum fragariae = assay: Antifungal activity against Colletotrichum fragariae by TLC bioautography; type: functional, organism-based
Agrostis stolonifera = assay: Phytotoxic activity against Agrostis stolonifera var. Penncross at 0.1 to 1000 uM; type: functional, organism-based
Summary of the method: (§2)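 Germination phytotoxicity assay on lettuce (Lactuca sativa cv. Iceberg, dicot) and bent grass (Agrostis stolonifera cv. Pencross, monocot), with compounds tested across 0.1-1000 μM. Inhibition was scored visually on a 1-5 scale, where 1 is no inhibition and 5 is complete inhibition of germination.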

Lactuca sativa = assay: Phytotoxic activity against Lettuce cv. Iceberg (lettuce) at 0.1 to 1000 uM; type: functional, organism-based; summary of the method: as §2
Cucumis sativus = assay: Phytotoxic activity against Cucumis sativus (cucumber) cotyledon disks assessed as electrolyte leakage; type: functional, organism-based
Botrytis cinerea [2] = assay: Fungicidal activity against Botryotinia fuckeliana assessed as growth inhibition at 10 to 100 uM after 72 hr by microbioassay; type: functional, organism-based; summary of the method: as §1

Compound	inhibition of growth at 100 µM (Botrytis cinerea [1])	Activity (Colletotrichum fragariae)	Activity (Agrostis stolonifera)	Activity (Lactuca sativa)	Activity (Cucumis sativus)	growth inhibition (GI) (Botrytis cinerea [2])
CC1(C)C=Cc2ccc(CO)cc2O1	> 50%	Active	–	–	–	–
CC(C)NCCc1ccc2c(c1)C=CC(C)(C)O2	–	inactive	inactive	inactive	inactive	–
COC(=O)CCc1ccc2c(c1)C=CC(C)(C)O2	–	Active	–	–	–	–
COC(=O)c1ccc2c(c1)OC(C)(C)C=C2	> 50%	Active	–	–	–	–
C#CC(C)(C)Oc1cccc(C(=O)OC)c1	–	Active	–	–	–	–
C#CC(C)(C)Oc1ccc(CCC(=O)OC)cc1	–	Active	–	–	–	–
C#CC(C)(C)Oc1ccc(C(=O)OC)cc1	–	Active	–	–	–	–
COC(=O)Cc1ccc2c(c1)C=CC(C)(C)O2	30%	Active	inactive	inactive	–	–
C#CC(C)(C)Oc1ccc(CC(=O)OCC)cc1OC	–	Active	–	–	–	–
CC(C)NCCCc1ccc2c(c1)C=CC(C)(C)O2	–	inactive	inactive	inactive	–	–
CC(C)CC(=O)N(C)CCc1ccc2c(c1)C=CC(C)(C)O2	80%	–	inactive	inactive	–	–
CC(C)NCc1cccc2c1C=CC(C)(C)O2	–	inactive	inactive	inactive	–	–
CC1(C)C=Cc2cc(CCO)ccc2O1	> 50%	Active	inactive	inactive	inactive	–
CCOC(=O)Cc1cc2c(c(OC)c1)OC(C)(C)C=C2	–	Active	–	–	–	–
CNCCc1ccc2c(c1)C=CC(C)(C)O2	–	inactive	inactive	inactive	–	–
CC1(C)C=Cc2cc(CO)ccc2O1 [EULATACHROMENE]	30%	Active	–	–	inactive	–
COC(=O)c1ccc2c(c1)C=CC(C)(C)O2	> 50%	Active	–	–	–	–
CC1(C)C=Cc2cc(CCN)ccc2O1	–	inactive	inactive	inactive	–	–
CC1(C)C=Cc2c(CO)cccc2O1	–	Active	–	–	–	–
CC1(C)C=Cc2cc(CCCO)ccc2O1	> 50%	Active	–	–	–	–
C#CC(C)(C)Oc1ccc(CC(=O)OC)cc1	–	Active	–	–	–	–
O=C1C2CC=CCC2C(=O)N1SC(Cl)(Cl)Cl (stereo unspecified)	–	–	–	–	–	Active
CC(C)NCc1ccc2c(c1)C=CC(C)(C)O2	–	inactive	inactive	inactive	–	–
COC(=O)c1cccc2c1C=CC(C)(C)O2	> 50%	Active	–	–	–	–
COC(=O)CCc1ccc(O)cc1	–	Active	–	–	–	–
COc1cc(CCO)cc2c1OC(C)(C)C=C2	–	Active	–	–	–	–
COc1cc(CCNC(C)C)cc2c1OC(C)(C)C=C2	–	inactive	inactive	inactive	–	–
CC(C)NCc1ccc2c(c1)OC(C)(C)C=C2	–	inactive	inactive	inactive	–	–
